TAAR1 antag = human TAAR1 antagonists, primary screen, Fluo-8 calcium fluorescence, CHO RD-HGA16 cells; antagonist; actives 1.5% (n = 360,000); inhibition, % at 3 µM; Trace amine-associated receptor 1 (Homo sapiens), Q96RJ0;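 active = inhibition above a per-plate cutoff, the mean inhibition of test compounds on that plate plus 3 SD, cut at about 49% in these data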
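System: RD-HGA16 CHO cells with stable hTAAR1 and Gα16 | Probe or stimulus: EC80 β-phenethylamine stimulus | Dosing: 3 µM, single point | Times: Dye loading 75 min at 37 °C, then 30 min room temperature | Measured by: Fluo-8 calcium-sensitive fluorescence | Read-out basis: % inhibition of agonist calcium response | Replicates: n of 1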
Beta2AR agonist = beta2AR agonists driving receptor internalization, primary screen, cell-based, FAP fluorogen, flow cytometry | Am2.2-beta2AR cells | response, % (test concentration not listed) | Beta-2 adrenergic receptor (Homo sapiens), P07550 | actives 0.43% (n = 340,000);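 active = response above a set limit, near 3 SD of response in nonfluorescent compounds, cut at about 42% in these data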
Target sequence (P07550 whole entry, looked up): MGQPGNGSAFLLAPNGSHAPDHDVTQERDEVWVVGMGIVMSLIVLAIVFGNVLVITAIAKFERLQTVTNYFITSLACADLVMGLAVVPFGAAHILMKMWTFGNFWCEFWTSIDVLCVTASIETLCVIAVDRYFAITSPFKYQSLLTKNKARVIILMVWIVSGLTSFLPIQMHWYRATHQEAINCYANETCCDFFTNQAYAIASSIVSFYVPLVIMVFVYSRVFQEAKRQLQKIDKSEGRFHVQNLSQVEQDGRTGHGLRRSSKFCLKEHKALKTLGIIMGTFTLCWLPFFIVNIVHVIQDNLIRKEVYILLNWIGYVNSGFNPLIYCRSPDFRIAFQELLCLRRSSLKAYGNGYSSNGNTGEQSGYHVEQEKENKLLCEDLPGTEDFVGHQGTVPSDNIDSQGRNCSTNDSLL
TAAR1 agonist = human TAAR1 agonists, primary screen, Fluo-8 calcium fluorescence, CHO RD-HGA16 cells; Trace amine-associated receptor 1 (Homo sapiens), Q96RJ0; vehicle wells 0%, saturating PEA agonist 100%; activation, % at 3 µM; actives 0.99% (n = 360,000);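 active = activation above the mean activation of all test compounds in the run plus 3 SD, cut at about 38% in these data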
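Test system: RD-HGA16 (CHO) cells co-expressing Gα16 and hTAAR1 / Benchmarks: DMSO vehicle as 0%, PEA at EC100 as 100% / Repeats: no replicates (n 1) / Measure: % activation from peak over basal fluorescence ratio, DMSO-to-PEA scaled / Timing: 17-24 h plating, Fluo-8 75 min 37 °C, 30 min RT / Technique: kinetic Fluo-8 calcium fluorescence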
MC4R antag cAMP = MC4R antagonists of cAMP signaling, primary screen, cell-based, TR-FRET, antagonist arm of biased-ligand search; MC4R-expressing cells, MTII-stimulated cAMP, LANCE TR-FRET; inhibition, % at 6.5 µM; Melanocortin receptor 4 (Homo sapiens), P32245; actives 0.48% (n = 360,000); AID 540295, 2011;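 active = inhibition above its plate's cutoff, the mean of tested wells on that plate plus 3 SD, cut at about 29% in these data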
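Material: human MC4R-expressing U2OS cells. Probe or stimulus: Melanotan II challenge. Dosing: 6.5 µM single dose. Times: 30-min compound, 1-h challenge, 1-h detection, room temperature. Technique: TR-FRET with Eu-cAMP and labeled anti-cAMP, 671 nm. Replication: singlicate.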
MC4R barr agon = MC4R agonists recruiting beta-arrestin, primary screen, cell-based, luminescence, agonist arm of biased-ligand search; Melanocortin receptor 4 (Homo sapiens), P32245; actives 0.98% (n = 360,000); activation, % at 8.9 µM; U2OS MC4R beta-arrestin complementation; percent of melanotan II response, DMSO zero;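 active = activation above a per-plate cutoff, the mean activation of sample wells on that plate plus 3 SD, cut at about 8% in these data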
HTR2A ag = mouse Htr2a agonists via beta-arrestin recruitment, primary screen, cell-based, luminescence; CHO-K1 mHTR2A beta-arrestin complementation; percent of 30 µM serotonin response; AID 624169, 2012; actives 0.66% (n = 360,000); activation, % at 7.6 µM; 5-hydroxytryptamine receptor 2A (Mus musculus), P35363;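 active = activation above a run cutoff, the mean activation of all tested compounds plus 3 SD, cut at about 14% in these data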
cAMP nonselect = nonselective cAMP signaling inhibitors, parental cells, counter-screen for MC4R biased antagonist project, cell-based, TR-FRET, U2OS, forskolin, triplicate; shares compounds with MC4R antag cAMP; LANCE TR-FRET; inhibition, % at 6.5 µM; actives 26% (n = 1,600); AID 602193, 2012;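 active = mean inhibition over triplicates above the low-control well mean plus 3 SD, set per campaign, cut at about 13% in these data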;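 also: signal is single emission at 671 nm which falls as cellular cAMP rises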
MC4R antag conf = MC4R cAMP antagonists, retest, confirmation, cell-based, TR-FRET. actives 27% (n = 1,600). AID 602195, 2012. inhibition, % at 6.5 µM. MC4R-expressing cells, MTII-stimulated cAMP. shares compounds with MC4R antag cAMP; in the data active = inhibition above about 29%
Of the large screens only hits and unclear results are named; the others gave an inactive call (follow-up assays come after a bar, where shown); ! = a repeat was not active. The list is not random: actives were taken first. Their share in the collection is about 4.3%.

COc1ccc(CN2C(=O)c3ccccc3C2=O)cc1C(=O)O	MC4R antag cAMP 30 | cAMP nonselect inactive | MC4R antag conf inactive
CCOC(=O)c1c(NC(=O)COC(=O)CNC(=O)c2ccc(Cl)cc2Cl)sc(C(=O)N(C)C)c1C	MC4R antag cAMP 31 | cAMP nonselect inactive | MC4R antag conf inactive
Cc1nc2ccc(Br)cc2c(-c2ccccc2)c1C(=O)O	MC4R antag cAMP 35 | cAMP nonselect 48 | MC4R antag conf 96
COC(=O)c1ccc(CN2CCc3ccc(NC(=O)c4ccncc4)cc3C2)cc1	MC4R antag cAMP 29 | cAMP nonselect inactive | MC4R antag conf inactive
COc1ccc(CC2(CO)CCN(Cc3cnn(C)c3C)CC2)cc1	MC4R antag cAMP 30 | cAMP nonselect inactive | MC4R antag conf inactive
CCOC(=O)c1c(N)sc(C(O)(C(F)(F)F)C(F)(F)F)c1-c1ccc(Cl)cc1	none
C/C(=N\NC(=O)c1ccc(Cl)c(Cl)c1)c1ccccn1	MC4R antag cAMP 29 | cAMP nonselect 20 | MC4R antag conf inactive
Cc1ccccc1OCC(=O)Nc1sc(C(=O)Nc2cccc(C)c2C)c(C)c1C#N	MC4R antag cAMP 105 (no result: TAAR1 antag, TAAR1 agonist) | cAMP nonselect inactive | MC4R antag conf inactive
CCOC(=O)c1c(-c2ccc(F)cc2)csc1NC(=O)CN1C(=O)NC2(CCCCC2C)C1=O (configuration not stated)	MC4R antag cAMP 32 | cAMP nonselect inactive | MC4R antag conf inactive
COCc1c(C(=O)OCC(=O)NCCc2ccc(S(N)(=O)=O)cc2)oc2ccccc12	none
COc1ccc(-c2cc(C(=O)Nc3cc(C)on3)no2)cc1OC	MC4R antag cAMP 31 | cAMP nonselect inactive | MC4R antag conf inactive
c1ccc(CSC2=NCCCN2)cc1	none
CCOC(=O)c1c(NC(=O)CCl)sc(CN(C)C)c1-c1ccccc1	MC4R antag cAMP 48 | cAMP nonselect 23 | MC4R antag conf 41
Cc1ccc(-c2cc(C(=O)O)c3cc(Br)ccc3n2)s1	MC4R antag cAMP 36 | cAMP nonselect 16 | MC4R antag conf 31!
O=C(CSc1nc2ccccc2n1CCc1ccccc1)N1CCOCC1	MC4R antag cAMP 33 | cAMP nonselect inactive | MC4R antag conf inactive
CC(C)C1C(c2ccccc2)N(C)C(c2ccccc2)CC1(O)c1ccccc1 (configuration not stated)	MC4R antag cAMP 29 | cAMP nonselect inactive | MC4R antag conf inactive
COc1cc(/C=N/NC(=O)c2nnn(-c3nonc3N)c2C(C)C)ccc1O	none
CCOC(=O)c1ccc(NC(=O)N2CCN(c3cccc(OC)c3)CC2)cc1	MC4R antag cAMP 29 | cAMP nonselect inactive | MC4R antag conf inactive
CCN(CC)C(=O)C1=C(C)N(Cc2ccccc2)C(=O)C(CC(=O)NC2CCCCC2)C1 (configuration not stated)	none (no result: Beta2AR agonist)
Cc1c(C)c2ccc(OCC(=O)Nc3ccccc3C(N)=O)cc2oc1=O	none
Cc1cc(O)c(C2=Nc3ccccc3SC(c3ccc(Cl)cc3)C2)c(=O)o1 (configuration not stated)	MC4R antag cAMP 31 | cAMP nonselect inactive | MC4R antag conf inactive
CCc1ccc(Oc2coc3cc(OCC(=O)Nc4cc(C)ccc4C)ccc3c2=O)cc1	none
COCCCN1C(=O)C(CC(=O)NCCN2CCOCC2)CC(C(=O)N(C(C)C)C(C)C)=C1C (configuration not stated)	none (no result: Beta2AR agonist, MC4R antag cAMP, MC4R barr agon)
Cc1ccc(S(=O)(=O)CCC(=O)N(Cc2nnc(-c3ccc(Cl)cc3)o2)C2CC2)cc1	none
Cc1ccccc1-n1ncc(C(C)NS(=O)(=O)c2ccccc2Cl)c1C (configuration not stated)	none
